pEC50, pIC50: −log10 of the molar value.
System: not listed separately
Assay: Metal chelating activity assessed as inhibition of Fe2+-ferrozine complex formation after 10 mins
Assay type: physicochemical
Details: not given
Method in brief: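 Competitive ferrozine assay. FeSO4 (final 10 µM) and ferrozine (final 20 µM) are mixed with nucleotide in DDW at final 25–200 µM and agitated 10 min at room temperature. Absorbance of the Fe(II)-ferrozine complex is read at 562 nm with and without compound, and inhibition of complex formation is calculated. Three experiments, mean ± S.D.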

Row | SMILES | pIC50
1 | Nc1ncnc2c1ncn2[C@@H]1O[C@H](COP(=O)(O)OP(=O)(O)S)[C@@H](O)[C@H]1O (stereo not given in full) | 4.07
2 | Cc1c(C)c2c(c(C)c1O)CCC(C)(C(=O)O)O2 (stereo not given) [TROLOX] | 3.82
3 | O=C(O)CC(O)(CC(=O)O)C(=O)O [CITRIC ACID] | 3.52

System: not listed separately
Assay: Antioxidant activity assessed as inhibition of Fe2+-induced DMPO-OH adduct formation from H2O2 preincubated for 30 secs followed by DMPO/H2O2 addition measured after 150 secs by ESR analysis
Assay type: physicochemical
Details: not given
Method in brief: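 Fenton/ESR spin trapping: 1 mM ammonium iron(II) sulfate was added to 5–500 µM compound, then Tris buffer pH 7.4 (final pH 7.2–7.4). After 30 s, 100 mM DMPO and 100 mM H2O2 were added (stock concentrations). The ESR spectrum was recorded 150 s after H2O2, at room temperature. DMPO-OH adduct expressed as % of control containing FeSO4, H2O2 and DMPO only.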

Row | SMILES | pIC50
4 | CSc1nc(N)c2ncn([C@@H]3O[C@H](COP(=O)(O)OP(=O)(O)S)[C@@H](O)[C@H]3O)c2n1 (stereo not given in full) | 4.68
5 | CSc1nc(N)c2ncn([C@@H]3O[C@H](COP(=O)(S)OP(=O)(O)O)[C@@H](O)[C@H]3O)c2n1 (stereo in doubt; 7B) | 4.42
6 | Nc1ncnc2c1ncn2[C@@H]1O[C@H](COP(=O)(O)OP(=O)(O)S)[C@@H](O)[C@H]1O (stereo not given in full) | 4.72

Biological target: T1, Ectonucleotide pyrophosphatase/phosphodiesterase family member 1 (Homo sapiens, UniProt P22413)
T1 sequence (P22413 whole entry): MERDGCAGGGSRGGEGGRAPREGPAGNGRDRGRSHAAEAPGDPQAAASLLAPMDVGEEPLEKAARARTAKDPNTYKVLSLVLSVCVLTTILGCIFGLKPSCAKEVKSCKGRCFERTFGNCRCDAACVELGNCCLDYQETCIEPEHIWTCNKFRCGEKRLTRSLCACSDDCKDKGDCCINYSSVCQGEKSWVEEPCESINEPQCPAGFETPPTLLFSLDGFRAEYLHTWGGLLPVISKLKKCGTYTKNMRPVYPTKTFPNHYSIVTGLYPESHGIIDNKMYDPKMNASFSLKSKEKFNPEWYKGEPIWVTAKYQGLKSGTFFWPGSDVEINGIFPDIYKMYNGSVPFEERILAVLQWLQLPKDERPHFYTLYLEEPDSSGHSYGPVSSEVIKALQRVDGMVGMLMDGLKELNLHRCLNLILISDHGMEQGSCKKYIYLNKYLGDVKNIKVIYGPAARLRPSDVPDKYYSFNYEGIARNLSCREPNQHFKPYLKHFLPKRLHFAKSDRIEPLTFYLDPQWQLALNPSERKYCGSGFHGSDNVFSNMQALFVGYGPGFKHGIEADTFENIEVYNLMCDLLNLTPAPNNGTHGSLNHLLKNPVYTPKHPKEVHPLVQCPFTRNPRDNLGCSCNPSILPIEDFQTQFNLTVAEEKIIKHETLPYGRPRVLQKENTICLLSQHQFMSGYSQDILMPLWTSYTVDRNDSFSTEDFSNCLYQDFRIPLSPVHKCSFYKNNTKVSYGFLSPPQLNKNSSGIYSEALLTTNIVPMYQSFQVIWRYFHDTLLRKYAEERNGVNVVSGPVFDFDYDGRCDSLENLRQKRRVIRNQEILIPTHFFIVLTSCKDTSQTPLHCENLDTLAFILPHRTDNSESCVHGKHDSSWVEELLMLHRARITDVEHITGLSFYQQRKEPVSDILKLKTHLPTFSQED
Assay: Drug metabolism assessed as human eNPP1-mediated compound hydrolysis at 4 mM after 2 hrs by reverse-phase HPLC analysis relative to ATP
Assay type: ADME
Details: 2 h, 4000 µM
Method in brief: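 Human eNPP1 extract (19 µg) was preincubated 3 min at 37 °C in 1 mM CaCl2, 200 mM NaCl, 10 mM KCl, 100 mM Tris pH 8.5, then reaction started with compound (4 mM stock). Stopped after 2 h with ice-cold 1 M perchloric acid, neutralised with KOH, and analysed by RP-HPLC (90% 100 mM TEAA pH 7/10% CH3CN). Degradation from the monophosphate peak after subtracting the acid-only control.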

Row | SMILES | Drug metabolism
7 | CSc1nc(N)c2ncn([C@@H]3O[C@H](COP(=O)(S)OP(=O)(O)O)[C@@H](O)[C@H]3O)c2n1 (stereo in doubt; 7B) | 23.7%

System: PC-12
Assay: cells
Details: Rattus norvegicus, PC-12, 1 h

Row | SMILES | pIC50
8 | CSc1nc(N)c2ncn([C@@H]3O[C@H](COP(=O)(O)OP(=O)(O)S)[C@@H](O)[C@H]3O)c2n1 (stereo not given in full) | 4.92
9 | Nc1ncnc2c1ncn2[C@@H]1O[C@H](COP(=O)(O)OP(=O)(O)S)[C@@H](O)[C@H]1O (stereo not given in full) | 4.70

System: PC-12
Assay: not given
Details: not given

Row | SMILES | pIC50
10 | CSc1nc(N)c2ncn([C@@H]3O[C@H](COP(=O)(S)OP(=O)(O)O)[C@@H](O)[C@H]3O)c2n1 (stereo in doubt; 7B) | 6.22

System: not listed separately
Assay: Antioxidant activity assessed as ABTS radical scavenging activity after 7 mins
Assay type: physicochemical
Details: not given
Method in brief: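 ABTS radical cation made from 7 mM ABTS with 2.45 mM persulfate (final), kept in the dark at room temperature 12–16 h. It was then diluted in water pH 7.4 to A734 0.80 and mixed with compound or Trolox standard (final 0–60 µM). A734 was read at 7 min. Percent inhibition plotted against concentration; at least three runs, in triplicate.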

Row | SMILES | pIC50
11 | CSc1nc(N)c2ncn([C@@H]3O[C@H](COP(=O)(O)OP(=O)(O)S)[C@@H](O)[C@H]3O)c2n1 (stereo not given in full) | 4.82
12 | CSc1nc(N)c2ncn([C@@H]3O[C@H](COP(=O)(S)OP(=O)(O)O)[C@@H](O)[C@H]3O)c2n1 (stereo in doubt; 7B) | 4.92
13 | Nc1ncnc2c1ncn2[C@@H]1O[C@H](COP(=O)(O)OP(=O)(O)S)[C@@H](O)[C@H]1O (stereo not given in full) | 4.82
14 | Cc1c(C)c2c(c(C)c1O)CCC(C)(C(=O)O)O2 (stereo not given) [TROLOX] | 4.74

Biological target: P2Y purinoceptor 1 (Homo sapiens, UniProt P47900)
Sequence (P47900 whole entry): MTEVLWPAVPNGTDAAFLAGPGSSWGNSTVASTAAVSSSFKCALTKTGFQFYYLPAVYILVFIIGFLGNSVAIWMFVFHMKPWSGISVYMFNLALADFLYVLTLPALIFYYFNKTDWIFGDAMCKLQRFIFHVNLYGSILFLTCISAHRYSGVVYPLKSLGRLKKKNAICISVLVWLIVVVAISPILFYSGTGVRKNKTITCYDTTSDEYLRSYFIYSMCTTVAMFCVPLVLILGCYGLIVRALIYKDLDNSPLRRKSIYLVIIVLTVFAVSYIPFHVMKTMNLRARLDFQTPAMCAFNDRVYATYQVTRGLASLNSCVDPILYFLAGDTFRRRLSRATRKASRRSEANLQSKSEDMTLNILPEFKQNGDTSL
Assay: Agonist activity at GFP-tagged human P2Y1R transfected in human 1321N1 cells assessed as increase in intracellular Ca2+ level by fura 2/AM probe-based fluorescence assay
Assay type: functional, cell-based
Details: not given

Row | SMILES | pEC50
15 | CSc1nc(N)c2ncn([C@@H]3O[C@H](COP(=O)(O)OP(=O)(O)S)[C@@H](O)[C@H]3O)c2n1 (stereo not given in full) | 7.43
16 | CSc1nc(N)c2ncn([C@@H]3O[C@H](COP(=O)(S)OP(=O)(O)O)[C@@H](O)[C@H]3O)c2n1 (stereo in doubt; 7B) | 7.77
17 | Nc1ncnc2c1ncn2[C@@H]1O[C@H](COP(=O)(O)OP(=O)(O)S)[C@@H](O)[C@H]1O (stereo not given in full) | 5.90

Biological target: T2, P2Y purinoceptor 11 (Homo sapiens, UniProt Q96G91)
T2 sequence (Q96G91 whole entry): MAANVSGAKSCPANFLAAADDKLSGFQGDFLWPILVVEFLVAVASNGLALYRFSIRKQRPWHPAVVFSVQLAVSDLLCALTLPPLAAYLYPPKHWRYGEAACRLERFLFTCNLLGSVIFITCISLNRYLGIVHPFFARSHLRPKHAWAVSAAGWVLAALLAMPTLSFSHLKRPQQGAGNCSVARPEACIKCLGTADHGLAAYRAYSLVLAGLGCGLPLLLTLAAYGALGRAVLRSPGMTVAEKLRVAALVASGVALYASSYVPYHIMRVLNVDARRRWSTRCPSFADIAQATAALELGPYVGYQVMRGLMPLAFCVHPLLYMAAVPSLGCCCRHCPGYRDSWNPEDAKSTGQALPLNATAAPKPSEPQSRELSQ
Assay: Agonist activity at GFP-tagged human P2Y11R transfected in human 1321N1 cells assessed as increase in intracellular Ca2+ level by fura 2/AM probe-based fluorescence assay
Assay type: functional, cell-based
Details: not given

Row | SMILES | pEC50
18 | CSc1nc(N)c2ncn([C@@H]3O[C@H](COP(=O)(O)OP(=O)(O)S)[C@@H](O)[C@H]3O)c2n1 (stereo not given in full) | 6.05
19 | CSc1nc(N)c2ncn([C@@H]3O[C@H](COP(=O)(S)OP(=O)(O)O)[C@@H](O)[C@H]3O)c2n1 (stereo in doubt; 7B) | 6.00
20 | Nc1ncnc2c1ncn2[C@@H]1O[C@H](COP(=O)(O)OP(=O)(O)S)[C@@H](O)[C@H]1O (stereo not given in full) | 4.49

Reference: ChEMBL document CHEMBL3632592, “Identification of Highly Promising Antioxidants/Neuroprotectants Based on Nucleoside 5'-Phosphorothioate Scaffold. Synthesis, Activity, and Mechanisms of Action” (J Med Chem, 2015)
